E coli WT exp: blocks growth of wild type E. coli BW25113 | OD600 absorbance | growth inhibition, % at 100 µM | 98,000 tested, 0.15% active;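 active = growth inhibition above about 50% at one test dose, limit read from the data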;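 note: growth measured after 20 h incubation at 37 °C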
PostGolgi yeast: growth inhibition of a yeast mutant, post-Golgi transport screen. inhibition, % at 10 µM. 98,000 tested, 0.9% active. post-Golgi transport phenotypic cell assay;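 note: yeast cells grown in 1536-well plates; yeast grown about 18 h at 30C before absorbance read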
tolC growth inh: blocks growth of E. coli BW25113 tolC mutant. growth inhibition, % at 10 µM (by protocol). OD615. 65,000 tested, 2.2% active;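 active = growth inhibition at or above a cutoff equal to the mean over every tested compound plus 3 SD, cut at about 60% in these data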;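 note: growth measured after 20 h incubation at 37 °C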
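Test system: E. coli BW25113 ΔtolC::kan bacteria; incubation: 37 °C, 20 h exposure; medium: LB broth supplemented with 50 µg/mL kanamycin; read-out basis: percent growth inhibition; signal: A615 absorbance measurement; compound: 10 µM final, single dose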
PostGolgi ctrl: growth of the yeast control strain, post-Golgi counter-screen | efflux-deficient yeast background strain, growth absorbance A615, 16 h | inhibition, % at 10 µM | 98,000 tested, 5% active | AID 738
EphB4 antag: antagonists of human EphB4-ephrin-B2 interaction. P54760. EphB4 LBD / TNYL-RAW-Alexa532 peptide, fluorescence polarization. inhibition, % at 7 µM. 97,000 tested, 0.15% active;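 active = inhibition above the screen-wide mean inhibition plus 3 SD, cut at about 15% in these data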;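 note: 0% = DMSO wells and 100% = excess unlabeled TNYL-RAW peptide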
Numbers without * were called inactive; / = no result shown. The list is not random: actives were taken first. Their share in the collection is about 6%. Cut-off read from the data, not from the text of the source, unless noted: active = inhibition above about 30%; inactive = the rest.

SMILES | E coli WT exp | PostGolgi yeast | tolC growth inh | PostGolgi ctrl | EphB4 antag
O=C1CN(C(=O)COC(=O)c2ccccc2NC(=O)c2ccco2)c2ccccc2N1 | -11 | 0 | 7 | -7 | -1
Cc1onc(-c2c(F)cccc2Cl)c1C(=O)Nc1cccc2nsnc12 | -4 | 2 | -13 | 42* | -5
COc1ccccc1-n1cnnc1SC1CCOC1=O (centres undefined) | -4 | -2 | 1 | -2 | -3
C1CCC(Nc2nnnn2C2CCCCC2)CC1 | 1 | -5 | -16 | 6 | -4
Cc1cccc2c1N(CCCOc1ccccc1)C(=O)C2=O | 7 | -7 | / | 4 | -2
O=c1[nH]c2ccc(S(=O)(=O)N3CCCCC3)cc2[nH]c1=O | / | / | / | / | 6
COC(=O)c1[nH]c2cccc(OC)c2c1NC(=O)CN1CCOCC1 | 4 | 5 | -25 | 16 | 0
COc1ccc(C)cc1N(CC(=O)Nc1cccc(N(C)S(C)(=O)=O)c1)S(C)(=O)=O | 6 | 0 | -3 | 37* | 2
COc1cc2nc(-c3ccc(Br)o3)oc(=O)c2cc1OC | 8 | 1 | 8 | -2 | 3
COc1ccc(-c2csc(NC(=O)C3CCCCN3S(=O)(=O)c3ccccc3)n2)cc1 (centres undefined) | -14 | 6 | / | 52* | 10
OC1CCN(c2c3c(nc4cc(-c5ccc(F)cc5)nn24)CCC3)CC1 | -3 | 2 | / | 49* | -3
Cc1nc2ccc(NC(=O)NCCCO)cc2s1 | 3 | -2 | / | 6 | -4
CCn1c(O)c(C=Nc2ccccc2)n(-c2ccccc2)c1=S | -7 | -10 | / | 17 | 0
COC(=O)CSc1cnc2ccccc2n1 | 7 | -5 | / | 32* | 0
O=C(NCCCN1CCCC1=O)NC12CC3CC(CC(C3)C1)C2 | 4 | 6 | 0 | 7 | 16*
CS(=O)(=O)c1nc(-c2ccccc2)cc(-c2ccccc2)c1C#N | -8 | 2 | / | 54* | -5
Cc1cccc(NC(=O)CN(c2ccc(C(C)C)cc2)S(=O)(=O)c2c(C)nn(C)c2C)n1 | 0 | -1 | / | 5 | -5
c1ccc(CN2CCN(c3nc4ccccc4n4cnnc34)CC2)cc1 | 8 | -4 | 4 | 34* | 0
CC(Oc1ccc(Cl)cc1Cl)c1nc(-c2ccc(NC(=O)c3ccccn3)cc2)no1 (centres undefined) | / | / | / | / | -6
O=C(CCc1ccc(S(=O)(=O)N2CCOCC2)cc1)N1CCN(Cc2ccc3c(c2)OCO3)CC1 | 3 | 10 | / | 8 | 2
O=C(c1ccc(COc2ccccc2Br)o1)N1CCN(c2ccccn2)CC1 | -14 | -3 | / | 35* | -5
COc1ccccc1-c1noc(CCC(=O)Nc2cc(C(F)(F)F)ccc2Cl)n1 | -5 | -5 | 0 | 11 | 5
CN(C)c1ccc(C2C=C(c3ccc(Cl)cc3OC(F)F)Nc3ncnn32)cc1 (centres undefined) | -10 | 3 | 96* | 31* | /
CN1/C(=C\C(=O)COc2ccc3c(c2)OCO3)C(C)(C)c2ccccc21 | -28 | 0 | 89* | 16 | -1
CCOC(=O)C(C(=O)Nc1ccc(C)cc1)C1CCCCC1 (centres undefined) | -2 | -4 | / | 40* | 0
SMILES | E coli WT exp | PostGolgi yeast | tolC growth inh | PostGolgi ctrl | EphB4 antag
CCN(CC)c1nc(SCC(=O)O)nc(N(CC)CC)n1 | 0 | 17 | 16 | 40* | 4
Cc1cc(Cl)cc(Br)c1OCCCCn1cncn1 | -5 | -4 | 9 | 4 | 7
O=C(CCCC(=O)N(CC(=O)NC1CCCC1)C1CCCC1)Nc1ccccn1 | -3 | 0 | -15 | 34* | -10
CCOC(=O)c1oc2ccc(S(=O)(=O)n3nc(-c4ccc(C)cc4)cc3N)cc2c1C | -10 | 10 | / | 32* | -13
COc1ccc(-n2c(SC(CN3CCCCC3)CN3CCCC3=O)nc3ccccc3c2=O)cc1 (centres undefined) | -12 | 0 | / | 31* | 0
COc1ccccc1NC(=O)CN(C)S(=O)(=O)c1ccc(F)cc1 | 3 | 3 | -2 | 1 | -6
CC(=O)N1CCN(S(=O)(=O)c2ccc(C)cc2)C1C(C)C (centres undefined) | -8 | 6 | -16 | -9 | -4
CCCCNC(=O)CN1C(=O)NC2(CCCc3ccccc32)C1=O (centres undefined) | 6 | 0 | / | 13 | 10
Cc1cc(NC(=O)CCSc2nc(-c3ccco3)cc(C(F)(F)F)n2)no1 | -7 | -3 | / | 7 | 6
FC(F)(F)c1cnc(Sc2nc3nccc(-c4ccc(Cl)cc4)n3n2)c(Cl)c1 | -1 | -6 | / | 39* | 2
CCOC(=O)Nc1cc(C)c(Cl)cc1OC | 7 | -3 | 0 | 38* | -8
CN1C(=O)c2ccccc2C(C(=O)NCC2CCCO2)C1c1c[nH]c2ccccc12 (centres undefined) | 0 | -3 | -12 | -2 | 0
CCOC(=O)Cn1c(-c2cccnc2Cl)nc2cc(Cl)c(Cl)cc21 | -4 | 13 | / | 33* | 4
COCCNC(=O)C(=O)N/N=C/c1ccccc1C(F)(F)F | / | / | / | / | -6
c1ccc(C(c2nnnn2Cc2ccco2)N2CCN(c3nc4ccccc4s3)CC2)cc1 (centres undefined) | / | / | / | / | 5
O=C(Nc1cccnc1)C1COc2ccccc2O1 (centres undefined) | 15 | 1 | / | 9 | 16*
Cc1ccc2cccc(S(=O)(=O)N3CCN(c4cccc(Cl)c4)CC3)c2n1 | -11 | 2 | 27 | 57* | 0
CCCCNC(=O)C1C2C=CC3(CN(Cc4ccccc4Cl)C(=O)C13)O2 (centres undefined) | 2 | -6 | 2 | 8 | 16*
CCOCC(=O)Nc1nc(-c2ccccc2)c(CC)s1 | 2 | 5 | / | 5 | 1
Cc1cc(-c2ccco2)c(C#N)c2nc3ccccc3n12 | -12 | 25 | 81* | 83* | /
CCCc1cc(=O)[nH]c(SCc2nc3ccccc3s2)n1 | 1 | -2 | / | 21 | 2
CCN1CCN(Cc2nc3c(c(=O)n(C)c(=O)n3C)n2Cc2ccc(Cl)cc2Cl)CC1 | / | / | -10 | / | /
CS(=O)(=O)Nc1ccc(C(=O)NCc2cccnc2)cc1 | 0 | 0 | -8 | 31* | 1
CC(CC(=O)Nc1nncs1)c1ccccc1 (centres undefined) | / | / | / | / | 0
CN(CC(=O)Nc1ccccc1N1CCOCC1)S(=O)(=O)c1ccc(F)cc1 | -2 | -5 | / | 31* | 4
CCOc1ccc(-n2cnnn2)cc1S(=O)(=O)Nc1c(C)cccc1C | 4 | -1 | 4 | 42* | 0
O=C1C=C(c2ccccc2)C(=O)N1Nc1ccccc1 | 11 | 104* | / | 30 | 3
Cc1c(C(=O)NCCSCc2ccc(Cl)cc2Cl)cccc1[N+](=O)[O-] | -15 | 1 | / | 55* | 4
